Experimental findings from ChEMBL document CHEMBL1152821, “Discovery of novel DNA gyrase inhibitors by high-throughput virtual screening” (Antimicrob Agents Chemother, 2007) are described below.

A short description of experiment [1]: Inhibition of Escherichia coli recombinant DNA gyrase-mediated supercoiling of relaxed pRSET A-DNA by agarose gel electrophoresis. An outline of the steps:
(§1)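 Gyrase reconstituted from purified GyrA and GyrB (1:1.4); substrate is pRSET A relaxed with wheat germ topo I. 0.5 μg DNA and drug preincubated on ice 10 min in Tris-acetate pH 7.9, KOAc, Mg acetate, DTT, 1.5 mM ATP, spermidine, BSA. Started with 2.5 nM GyrA/3.5 nM GyrB, 30°C 30 min, then SDS/EDTA stop. 1% agarose gel, ethidium stain, densitometry; % supercoiled versus no-drug control.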

In experiment [2] the test system is Nucleic Acid. As to the kind of experiment: Binding affinity to pGEM2 DNA assessed as DNA intercalation at 1600 uM by DNA unwinding assay. The experiment is classed as nucleic-acid assay. An outline of the steps:
(§2)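 Drug-induced DNA unwinding measured with pGEM2 plasmid DNA relaxed by wheat germ DNA topoisomerase I, following a previously described method.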

Experiment [3] concerns Escherichia coli. Description: Inhibition of Escherichia coli DNA gyrase B ATPase activity up to 1.5 mM by spectrophotometry. An outline of the steps: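 DNA-independent ATPase of purified E. coli GyrB (40 nM) with 2 mM ATP, read spectrophotometrically by coupling ATP hydrolysis to NADH oxidation. Ki calculated as Ki(app)/(1 + [ATP]/Km), with Km 0.3 mM for E. coli gyrase ATPase.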

The subject of experiment [4] is Nucleic Acid. Description: Binding affinity to pGEM2 DNA assessed as DNA intercalation at 1.6 mM by DNA unwinding assay.
For experiment [5], the target named is T1, DNA gyrase (Escherichia coli) (UniProt P0AES6+P0AES4). As to the kind of experiment: Inhibition of Escherichia coli recombinant DNA gyrase assessed as enzyme-mediated supercoiling of relaxed pRSET A-DNA at 640 uM by agarose gel electrophoresis. The class given is protein-complex assay. Also noted: scale not given: the % may be the effect or the level left. An outline of the steps:
(§3)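 GyrA and GyrB, expressed in E. coli XL1-Blue and purified, reconstituted 1:1.4 (2.5 nM GyrA, 3.5 nM GyrB). Substrate was 0.5 μg relaxed pRSET A DNA (topoisomerase I-relaxed). Buffer: 25 mM Tris-acetate pH 7.9, 20 mM K acetate, 10 mM Mg acetate, 2 mM DTT, 1.5 mM ATP, 5 mM spermidine, 50 μg/ml BSA. Drug preincubated 10 min on ice; reaction 30 min at 30°C. Run on 1% agarose 20 h, stained with ethidium bromide, bands quantitated. % supercoiled DNA expressed relative to no-drug control.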

Experiment [6] has as its system Escherichia coli. As to the kind of experiment: Antibacterial activity against Escherichia coli XL1-Blue assessed as growth inhibition at 64 uM after 30 mins. The experiment is classed as functional, organism-based. The method in brief:
(§4)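 Log-phase E. coli XL1-Blue (overnight LB cultures at 37°C diluted to OD595 0.05 in fresh LB, shaken at 37°C until log phase) transferred into flasks containing filter-sterilized drug at various concentrations. Shaking growth continued at 37°C. Growth followed by culture absorbance at OD595 over time.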

Experiment [7] relates to Escherichia coli. Description: Inhibition of Escherichia coli recombinant DNA gyrase-mediated supercoiling activity of relaxed pRSET A-DNA at 192 uM by agarose gel electrophoresis. Also noted: scale not given: the % may be the effect or the level left. The method in brief:
as §3

Experiment [8] can be described thus: Inhibition of Escherichia coli DNA gyrase B ATPase activity by spectrophotometry. The method in brief: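 DNA-independent ATPase of purified E. coli GyrB (40 nM) with 2 mM ATP. ATP hydrolysis coupled to NADH oxidation and read spectrophotometrically. Ki calculated from Ki(app) as Ki = Ki(app)/(1 + [ATP]/Km), taking Km 0.3 mM for E. coli gyrase ATPase.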
Experiment [9] deals with Nucleic Acid. Description: Binding affinity to pGEM2 DNA assessed as DNA intercalation at 640 uM by DNA unwinding assay. The experiment is classed as nucleic-acid assay.
The test system of experiment [10] is Escherichia coli. As to the kind of experiment: Antibacterial activity against Escherichia coli XL1-Blue assessed as growth inhibition at 21 uM after 60 mins. The class given is functional, organism-based. The method in brief: as §4
Experiment [11] deals with T1, DNA gyrase (Escherichia coli). As to the kind of experiment: Inhibition of Escherichia coli recombinant DNA gyrase assessed as enzyme-mediated supercoiling of relaxed pRSET A-DNA at 640 uM by agarose gel electrophoresis in presence of 0.01% Triton X-100. The experiment is classed as protein-complex assay. Also noted: scale not given: the % may be the effect or the level left. An outline of the steps:
as §3

Experiment [12] concerns Escherichia coli. Description: Antibacterial activity against Escherichia coli XL1-Blue assessed as complete inhibition at 192 uM with in 30 mins. The class given is functional, organism-based. An outline of the steps: as §4
The target in experiment [13] is T1, DNA gyrase (Escherichia coli). Description: Inhibition of Escherichia coli recombinant DNA gyrase assessed as enzyme-mediated supercoiling of relaxed pRSET A-DNA at 170 uM by agarose gel electrophoresis. The class given is protein-complex assay. Also noted: scale not given: the % may be the effect or the level left. An outline of the steps: as §1
Experiment [14] has as its system Nucleic Acid. As to the kind of experiment: Binding affinity to pGEM2 DNA assessed as DNA intercalation at >=50 uM by DNA unwinding assay. The experiment is classed as nucleic-acid assay. The method in brief:
as §2

Experiment [15] concerns the target T1, DNA gyrase (Escherichia coli). As to the kind of experiment: Inhibition of Escherichia coli recombinant DNA gyrase assessed as enzyme-mediated supercoiling of relaxed pRSET A-DNA at 170 uM by agarose gel electrophoresis in presence of 0.025% Triton X-100. The class given is protein-complex assay. Also noted: scale not given: the % may be the effect or the level left. An outline of the steps: as §1

For experiment [16] the target is unchanged. Description: Inhibition of Escherichia coli recombinant DNA gyrase assessed as enzyme-mediated supercoiling of relaxed pRSET A-DNA at 170 uM by agarose gel electrophoresis in presence of 0.01% Triton X-100. The experiment is classed as protein-complex assay. Also noted: scale not given: the % may be the effect or the level left. An outline of the steps:
as §1

Experiment [17] concerns Nucleic Acid. As to the kind of experiment: Binding affinity to pGEM2 DNA assessed as DNA intercalation at 100 uM by DNA unwinding assay. The class given is nucleic-acid assay. The method in brief: as §2

Structures are written as SMILES. Activity calls are given as the source filed them. The rule behind the calls is not given here.

A word on the IC50: it is the midpoint of a concentration-inhibition curve. For `O=Cc1c[nH]nn1`, in experiment [1], the IC50 is 737 µM. In addition, the result in [2] was inactive.
In the case of `NC(=O)c1[nH]cnc1N`, the IC50 in experiment [1] turned out to be 814 µM. Moreover, the result in experiment [3], in experiment [2] and in experiment [4] was inactive.
The term Ki denotes the dissociation constant of the complex between target and ligand, obtained from inhibition or displacement. For the compound `O=NNc1cnc(O)nc1O`, in experiment [1], the IC50 is 338 µM. Also, the Activity in [5] is 10%; in experiment [7], above 30%; in experiment [11] it was 17%. Also, the result in experiment [6], in [10] and in [12] was Active. Further, the Ki in [8] stood at 149 µM. In addition, the result in [9] and in experiment [2] was inactive.
`O=C(O)c1cn(C2CC2)c2cc(N3CCNCC3)c(F)cc2c1=O` [CIPROFLOXACIN]: the IC50 in [1] stood at 1.2 µM.
Consider `O=c1ccc2nccc3c4ccccc4n1c23` [CANTHIN-6-ONE], for which the IC50 in experiment [1] stood at 50 µM. Moreover, the Activity in experiment [13] was 7%; in [15] it was 12%; in experiment [16], 13%. Further, in experiment [14], the result was Active.
As to `CO[C@@H]1[C@@H](OC(=O)c2ccc(C)[nH]2)[C@@H](O)[C@@H](Oc2ccc3c(O)c(NC(=O)c4c[nH]c(C(=O)Nc5c(O)c6ccc(O[C@H]7OC(C)(C)[C@H](OC)[C@@H](OC(=O)c8ccc(C)[nH]8)[C@H]7O)c(C)c6oc5=O)c4C)c(=O)oc3c2C)OC1(C)C` [COUMERMYCIN], the IC50 in experiment [1] was 0.04 µM.
For `O=c1[nH]nc(-c2cc(-c3ccccc3)nc3ccccc23)o1`, in experiment [1], the IC50 was 72 µM. Also, the outcome in experiment [17] was inactive.
